Test results as given in article PMC3855573 (Biochemistry, 2013).
“And” between values parts separate entries of the source, which are not always exact repeats. Identical values can stand only once. Like-named read-outs stand apart in the source and are kept apart here.

Columns and labels:
MV FlAsH = MV FlAsH (Gallus gallus, UniProt Q02440, D297C/G292C/I296C/S293C/V295G); experiment: Actin-activated steady-state ATPase, NADH coupled assay; type: biochemical, chicken; settings: 20 μM actin, 25°C
acto-MV FlAsH = acto-MV FlAsH (Gallus gallus, UniProt Q02440, D297C/G292C/I296C/S293C/V295G); experiment: Mg dependence of ADP release rate constants; type: binding, chicken; settings: read-out: KD.Mg, Eq. 14
Procedure, shortened: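 Acto-MV FlAsH·mantdADP (final 0.25 μM MV FlAsH, 0.5 μM actin, 10 μM mantdADP) stopped-flow mixed with 1 mM ATP at 25°C. Buffer: K50TCEP, pH 7.0, with 0.5–10 mM MgCl2; free Mg calculated from stability constants. FRET read with 365 nm excitation and 515 nm long-pass emission. Biexponential rate constants vs free Mg fitted to Eq. 14 to extrapolate Mg-free and Mg-saturated values and KD.Mg.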

[1] = read-out: KD of Mg for free ADP; previously determined; cited from earlier work

SMILES | actin-activated ATPase rate (MV FlAsH; K50 buffer containing 4 mM EDTA (Mg free)) [s⁻¹] | reduction in actin-activated ATPase activity (MV FlAsH; high free Mg (3–9 mM) versus low free Mg (0.1–0.3 mM)) | Kd (acto-MV FlAsH; actomyosin V strong ADP binding conformation) [µM] | Kd (acto-MV FlAsH; actomyosin V weak ADP binding conformation) [µM] | Kd [1] [µM]
O=C(O)CN(CCN(CC(=O)O)CC(=O)O)CC(=O)O [EDTA, reference compound] | 0.06 | – | – | – | –
[Mg+2] [Mg, magnesium] | – | 50–60% and 60% | 900 ± 400 | 600 ± 300 | 350 ± 300
